In assay [1] the target is T1, 5-hydroxytryptamine receptor 2C (Rattus norvegicus, UniProt P08909).
T1 sequence (P08909 whole entry): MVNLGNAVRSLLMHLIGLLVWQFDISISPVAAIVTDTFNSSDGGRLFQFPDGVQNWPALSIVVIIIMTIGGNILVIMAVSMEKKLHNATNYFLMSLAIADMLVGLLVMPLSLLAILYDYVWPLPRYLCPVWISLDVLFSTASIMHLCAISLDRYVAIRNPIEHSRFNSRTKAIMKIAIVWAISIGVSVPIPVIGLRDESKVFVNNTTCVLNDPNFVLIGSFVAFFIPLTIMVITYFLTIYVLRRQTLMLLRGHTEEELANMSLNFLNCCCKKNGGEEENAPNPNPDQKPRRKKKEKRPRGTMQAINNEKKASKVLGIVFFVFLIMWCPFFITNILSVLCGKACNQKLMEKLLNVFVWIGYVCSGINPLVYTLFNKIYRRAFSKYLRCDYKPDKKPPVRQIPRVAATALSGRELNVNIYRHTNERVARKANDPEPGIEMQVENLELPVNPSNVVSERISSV
In words: Displacement of [3H]mesulergine from 5HT2C in Sprague-Dawley rat brain cortex by liquid scintillation counting. Put shortly:
(§1)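 Frontal cortex of male Sprague–Dawley rats (180–220 g), in 50 mM Tris-HCl, 0.5 mM EDTA, 10 mM MgCl2, pH 7.4, plus 0.1% ascorbate and pargyline. Triplicate 2.0 mL assays: 5-HT2A with 5 mg tissue and 0.4 nM [3H]ketanserin; 5-HT2C with 10 mg tissue and 1 nM [3H]mesulergine. 15 min at 37 °C, PEI-soaked filters. IC50 from six concentrations converted to Ki (Cheng–Prusoff).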
On the technique in general: Loss of bound radioactivity is the signal in a displacement assay; it reports binding, not function.

For assay [2], the target named is T2, 5-hydroxytryptamine receptor 1A (Rattus norvegicus, UniProt P19327).
T2 sequence (P19327 whole entry): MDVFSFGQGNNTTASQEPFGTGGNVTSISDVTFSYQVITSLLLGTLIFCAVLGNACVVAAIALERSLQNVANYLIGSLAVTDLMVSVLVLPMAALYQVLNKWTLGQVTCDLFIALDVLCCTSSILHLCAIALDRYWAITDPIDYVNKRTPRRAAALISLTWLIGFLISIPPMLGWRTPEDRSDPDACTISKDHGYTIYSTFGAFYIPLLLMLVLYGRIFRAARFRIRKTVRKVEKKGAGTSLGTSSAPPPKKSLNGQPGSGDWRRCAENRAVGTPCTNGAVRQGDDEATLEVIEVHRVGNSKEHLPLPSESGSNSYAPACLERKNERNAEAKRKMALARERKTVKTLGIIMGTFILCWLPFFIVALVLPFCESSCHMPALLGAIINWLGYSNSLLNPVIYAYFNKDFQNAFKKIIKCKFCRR
In words: Displacement of [3H]8OH-DPAT from 5HT1A in Sprague-Dawley rat brain cortex by liquid scintillation counting. In outline:
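Male Sprague–Dawley rat (180–220 g) cerebral cortex membranes, washed and preincubated 10 min at 37 °C, in Tris–HCl pH 7.7 with pargyline, 4 mM CaCl2, 0.1% ascorbate. [3H]-8-OH-DPAT at 0.1 nM final, 30 min at 37 °C, GF/B filtration. Nonspecific binding defined with 5-HT. Six concentrations in triplicate; IC50 converted to Ki by Cheng–Prusoff using Scatchard KD.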

Assay [3] deals with 5-hydroxytryptamine receptor 2A (Rattus norvegicus, UniProt P14842). In words: Displacement of [3H]ketanserin from 5HT2A in Sprague-Dawley rat brain cortex by liquid scintillation counting. In outline:
as §1

Sequence of 5-hydroxytryptamine receptor 2A (P14842 whole entry): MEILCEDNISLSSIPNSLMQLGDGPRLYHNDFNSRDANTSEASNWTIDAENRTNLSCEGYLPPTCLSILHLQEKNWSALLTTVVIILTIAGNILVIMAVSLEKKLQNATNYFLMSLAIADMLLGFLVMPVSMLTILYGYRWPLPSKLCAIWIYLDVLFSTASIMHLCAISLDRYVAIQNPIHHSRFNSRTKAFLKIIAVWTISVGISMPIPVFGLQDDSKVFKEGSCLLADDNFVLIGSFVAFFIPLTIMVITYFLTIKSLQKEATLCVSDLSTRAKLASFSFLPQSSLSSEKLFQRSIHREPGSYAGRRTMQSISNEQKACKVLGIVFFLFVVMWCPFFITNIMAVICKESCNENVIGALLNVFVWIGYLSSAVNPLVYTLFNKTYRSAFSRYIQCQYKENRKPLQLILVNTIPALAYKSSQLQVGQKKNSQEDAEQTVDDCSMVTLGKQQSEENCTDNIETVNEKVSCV

As to `CCOC(=O)c1cc2cc(OCCCN3CCN(c4ccc([N+](=O)[O-])cc4)CC3)ccc2[nH]1`, the Ki (commonly a dissociation constant, usually derived from enzyme kinetics or from competition with a known ligand) in assay [1] (read-out: Ki) is 247 nM; in assay [2], “Not Active”; in assay [3] (read-out: Ki), 10000 nM.
Regarding `CCOC(=O)c1cc2cc(OCCCN3CCN(c4cccc(C(F)(F)F)c4)CC3)ccc2[nH]1`, the values for the Ki entry in assay [1], in assay [2] (read-out: Ki) and in assay [3] (read-out: Ki) were “Not Active”, 35.8 nM and 3610 nM, respectively.
Take `CCOC(=O)c1cc2cc(OCCCN3CCN(c4ccccc4C)CC3)ccc2[nH]1`: the Ki result in assay [1] and in assay [3] was “Not Active” throughout.
Consider `CCOC(=O)c1cc2cc(OCCCN3CCN(c4ccccn4)CC3)ccc2[nH]1`, for which the Ki in assay [1] (read-out: Ki) is 104 nM; in assay [2] it was “Not Active”; in assay [3] (read-out: Ki), 344 nM.
Regarding `CCOC(=O)c1cc2cc(OCCCN3CCN(c4ccccc4C#N)CC3)ccc2[nH]1`, the Ki entry in assay [1] and in assay [3] was “Not Active” each time.
As for `CCOC(=O)c1cc2cc(OCCCN3CCN(c4ccc(Cl)cc4)CC3)ccc2[nH]1`, the Ki in assay [1] (read-out: Ki) is 45.1 nM; in assay [2] (read-out: Ki), 14 nM.
Turning to `CCOC(=O)c1cc2cc(OCCCN3CCN(c4ccc(Cl)c(Cl)c4)CC3)ccc2[nH]1`, the Ki is 10000 nM in assay [1] (read-out: Ki), 10000 nM in assay [2] (read-out: Ki) and “Not Active” in assay [3].
On to `CCOC(=O)c1cc2cc(OCCCN3CCN(C(=O)c4ccco4)CC3)ccc2[nH]1`, for which the Ki was 309 nM in assay [1] (read-out: Ki), “Not Active” in assay [2] and 452 nM in assay [3] (read-out: Ki).
Regarding `CCOC(=O)c1cc2cc(OCCCN3CCN(c4ccccc4Cl)CC3)ccc2[nH]1`, the results for the Ki in assay [1] (read-out: Ki), in assay [2] (read-out: Ki) and in assay [3] (read-out: Ki) were 39.7 nM, 10000 nM and 537 nM, respectively.

These data come from ChEMBL document CHEMBL1154740, “Efficient microwave combinatorial synthesis of novel indolic arylpiperazine derivatives as serotoninergic ligands” (Eur J Med Chem, 2010).
